Test results published in the EternaBench riboswitch data.

Test system: MS2 coat protein
Assay: apparent Kd, MS2 coat protein; higher = weaker binding; RNA-MaP array; FMN 200 µM where present
Summary of the method: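 Two titrations, one without ligand and one with constant ligand, were run with SNAP-549-labelled MS2 coat protein from 0.7 or 1.5 nM, doubling to 3 µM. The targets were designs transcribed by stalled E. coli RNA polymerase on Illumina sequencing-chip clusters, in 100 mM Tris-HCl pH 7.5, 80 mM KCl, 4 mM MgCl2, BSA, DTT, yeast tRNA and Tween-20. The apparent Kd is the median of filtered per-cluster binding-curve fits, with green signal normalised to red-channel RNA signal and control-cluster median Fmax.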

[1] = designed as: OFF switch for flavin mononucleotide, no ligand
[2] = ligand present: flavin mononucleotide, designed as: OFF switch for flavin mononucleotide
[3] = designed as: ON switch for flavin mononucleotide, no ligand
[4] = ligand present: flavin mononucleotide, designed as: ON switch for flavin mononucleotide

Sequence	apparent Kd [1] [nM]	apparent Kd [2] [nM]	apparent Kd [3] [nM]	apparent Kd [4] [nM]
GUAGAGUCAGGAUAUACAGAAAGUGGCUGGAAAACAGUGGCACAUGAGGAUCACCCAUGUAGAAGGGACUCUAC	89.4	215		
AGUGGACAUGAGGAUCACCCAUGUAUGCUGGCAUGAGGAUAUCCGAUUCGUUUCGACUAAGGAGAAGGCAUAGCCC			97.2	31.3
CGAGGAGGAGUGAGGAUAUCGUGUUCGAAAGAACGUGAGAAGGCACAUGAGGAUCACCCAUGUGAUACUUUUCG	13.6	28.8		
GCCAUCACAUGAGGAUAUGCUCCCGUUUCGGGAGCAGAAGGCAUGUCAUCAGACAUGAGGAUCACCCAUGUAGUUAAGAUGGCA			361	15.1
GAGGCCCAAACAUGAGGAUCACCCAUGUGUUUAGUCCUCACAUAGGAUAUCCACACGAGAAGUGUGGAGAAGGAUGAGGGCGUC	49	101		
UUUUAUUAGUAGAAGGACGGAGAGUAUGUAGUCGUAGGAUAUACAUAAGACAUGAGGAUCACCCAUGUGUGUAUUUUGGGUAUG	15.7	13.2		
CCACGGUAUGUAGGAUAUGCAUAGCAUUGCUAUGCAGAAGGACAUGAGGAUCACCCAUGUAUGUAUUCCAUACUAAUCCCGUGU	6.29	5.9		
GUCCUACAUGAGGAUCACCCAUGUAAGGAUAUGCUAGCGGUCGGCUGACUGACUGCUAGCAGAAGGUACAUGAU	17.5	24.6		
GUGUCUUGGGAGAAGGCCGUAUGCAAAGCAUACGGAGGAUAUUCAUACCGGAAACGGACAUGAGGAUCACCCAUGUGGCACAAA			947	34.8
GGGUUGUGAGGAUAUUAGUUGUACGUCAAUAGACGUAUAAGUGAGAAGGCACAUGAGGAUCACCCAUGUUCCUG	20.8	80.1		
UCAUCAACGGGCGGGUCGGUUGGACAUGAGGAUCACCCAUGUAGAAGGACCGGUGGGCUCCGGCGGUAGGAUAUACAUUUGGUG	8.14	13.3		
GCCCGGGCUAACAUGAGGAUCACCCAUGUGUUAUACUUAAUAUAGGAUAUGUUUAUACUUUUUGGGCAGAAGGAUGGCCCGGGC			68.2	61.7
AGGUGCACAGGAUAUACAUGAGGAUCACCCAUGUGCCAACUGUGCGCUGGUCCUUUAUGUAGAAGGGUGCGUCC	22.1	15.8		
UAGGACUACGUAGGAUAUGUAGUAGAUUACUACAUGAGGAUCACCCAUGUAAGCAUGUUAUUAGGACAGAAGGACGUGGUAAAU			30.4	11.1
UGGACCAGUACAGGAUAUGGUGACGCACAUGAGGAUCACCCAUGUCCGCAGCGUGCUCAGCACGCCCAGAAGGGUACUGAUUCG			718	76.4
UUGAACAUAGGAUAUAGUUGUUUGUACAUGAGGAUCACCCAUGUUAUGUAUGUUUUGUUUCUAGAAGGAUGUUGAU	37.7	32.3		
CAAUUGGCACAGAAGGGUGACAUGAGGAUCACCCAUGUAGCGUGGCUCUCAGGAGGAGCCACGCCACAGGAUAUGUGCGGGCAC			33.2	63.2
GACACUAUGUUUGUCAGAUAGAGAGAGGAUAUGGGUUAUGAGACAUGAGGAUCACCCAUGUUUAUUCAGAAGGCUCGAGUACGA			90.9	11.8
UUGAAGUCAUCAGGAUAUAGUAUUAAAGACAUUUAUUUUUUCAUACAUGAGGAUCACCCAUGUCGCUAGAAGGGAUUAUAGAUU	51.8	49.2		
ACCACGUUAGCGAUAUGAUCGAGAGAUCAUGUCGCUAUAUUUAGAAGGACAUGAGGAUCACCCAUGUAGGAUAUGGGUCGUGGA			36.3	9.03
AUAAGUUCGUCAGGAUAUACAUGAGACAGUAAUGUUUCAGGUAUGAUCACAUGAGGAUCACCCAUGUAGAAGGGACGAGCUUAU	6.48	20.6		
UUGUAGUGCGUAGGAUAUCAUUGAGGGUCACCCUGAGAAGGACGUGAGGACAUGAGGAUCACCCAUGUGGAUCACCCAUGUCAU	305	462		
AUUUGACAUGAGGAUCACCCAUGUGAGGAUAUCGUUAUUUACUUUGUUUAUAGUAUCUCGAGAAGGCACAUUUG	63.3	220		
UGGUAGUCAGGAUAUACGAACAUGUCGCCAGAUGUCAAGGUACAUGAGGAUCACCCAUGUAGAAGGGACUAGAA	44.5	48.2		
GUUAAUUAGUGAGGAUAUACAGAAAUUAAAACUGUAGAAGGCACAUUCCUCAAGACAUGAGGAUCACCCAUGUGAUAAUAAGAU	35.2	127		
ACGGCAAUCACAGGAUAUGGUUACAUGAGGAUCACCCAUGUCAAGGGUCUAAUUAGGUAUAACUACCAGAAGGGUGAAGGCCUA	74.4	105		
CGAUAGGACAGAGGAUAUACACAUGAGGAUCACCCAUGUAAUUACAAUUCUUAAGAUUCAAACAUGUAGAAGGCUGUCCUAUCG	35.9	13.1		
GGAGAUUACUCAGGAUAUCGCUAGACCGACAUGAGGAUCACCCAUGUGGGUGACGCGGUGGGCUACGAGAAGGGAGAAGUGCCC	11.5	11.7		
